Laboratory results: ChEMBL document CHEMBL4261538, “Synthesis and molecular docking studies of xanthone attached amino acids as potential antimicrobial and anti-inflammatory agents” (Medchemcomm, 2017)
Values after ≈ are worked out from the molar mass of the structure shown.

Key:
Escherichia coli [1] = assay: Antibacterial activity against Escherichia coli at 25 ug/ml incubated for 24 hrs by agar well diffusion method; assay type: functional; conditions: read-out: DIZ
Outline: (§1)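 Bacteria grown in nutrient broth at 37 °C for 24 h, then subcultured at room temperature. Compounds dissolved in DMSO at 5 mg mL⁻¹ and 5–20 µL added to 6 mm wells, giving 25, 50, 75, 100 µg per well. Gentamicin was the positive control and DMSO the negative control. Plates held at 37 °C for 24 h, then inhibition zone diameter (mm) measured. Values are means of three determinations.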

Candida albicans [2] = assay: Antifungal activity against Candida albicans at 25 ug/ml incubated for 48 hrs by agar well diffusion method; assay type: functional; conditions: read-out: DIZ
Outline: (§2)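 Compounds dissolved in DMSO at 5 mg mL⁻¹ and 5–20 µL added to 6 mm wells, giving 25, 50, 75, 100 µg per well. Bavistin was the positive control and DMSO the negative control. Plates incubated at 28 °C for 48 h, then inhibition zone diameter (mm) measured. Values are means of three determinations.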

Bacillus subtilis [3] = assay: Antibacterial activity against Bacillus subtilis at 75 ug/ml incubated for 24 hrs by agar well diffusion method; assay type: functional; conditions: read-out: DIZ; outline: as §1
Escherichia coli [4] = assay: Antibacterial activity against Escherichia coli at 75 ug/ml incubated for 24 hrs by agar well diffusion method; assay type: functional; conditions: read-out: DIZ; outline: as §1
Staphylococcus aureus [5] = assay: Antibacterial activity against Staphylococcus aureus at 50 ug/ml incubated for 24 hrs by agar well diffusion method; assay type: functional; conditions: read-out: DIZ; outline: as §1
Staphylococcus aureus [6] = assay: Antibacterial activity against Staphylococcus aureus at 25 ug/ml incubated for 24 hrs by agar well diffusion method; assay type: functional; conditions: read-out: DIZ; outline: as §1
Klebsiella pneumoniae [7] = assay: Antibacterial activity against Klebsiella pneumoniae at 25 ug/ml incubated for 24 hrs by agar well diffusion method; assay type: functional; conditions: read-out: DIZ; outline: as §1
Bacillus subtilis [8] = assay: Antibacterial activity against Bacillus subtilis at 25 ug/ml incubated for 24 hrs by agar well diffusion method; assay type: functional; conditions: read-out: DIZ; outline: as §1
Fusarium oxysporum [9] = assay: Antifungal activity against Fusarium oxysporum at 25 ug/ml incubated for 48 hrs by agar well diffusion method; assay type: functional; conditions: read-out: DIZ; outline: as §2
Bacillus subtilis [10] = assay: Antibacterial activity against Bacillus subtilis at 50 ug/ml incubated for 24 hrs by agar well diffusion method; assay type: functional; conditions: read-out: DIZ; outline: as §1
Candida albicans [11] = assay: Antifungal activity against Candida albicans at 75 ug/ml incubated for 48 hrs by agar well diffusion method; assay type: functional; conditions: read-out: DIZ; outline: as §2
Escherichia coli [12] = assay: Antibacterial activity against Escherichia coli at 50 ug/ml incubated for 24 hrs by agar well diffusion method; assay type: functional; conditions: read-out: DIZ; outline: as §1
Fusarium oxysporum [13] = assay: Antifungal activity against Fusarium oxysporum at 100 ug/ml incubated for 48 hrs by agar well diffusion method; assay type: functional; conditions: read-out: DIZ; outline: as §2
Aspergillus niger [14] = assay: Antifungal activity against Aspergillus niger at 75 ug/ml incubated for 48 hrs by agar well diffusion method; assay type: functional; conditions: read-out: DIZ; outline: as §2
Fusarium oxysporum [15] = assay: Antifungal activity against Fusarium oxysporum at 75 ug/ml incubated for 48 hrs by agar well diffusion method; assay type: functional; conditions: read-out: DIZ; outline: as §2
Aspergillus niger [16] = assay: Antifungal activity against Aspergillus niger at 25 ug/ml incubated for 48 hrs by agar well diffusion method; assay type: functional; conditions: read-out: DIZ; outline: as §2
Klebsiella pneumoniae [17] = assay: Antibacterial activity against Klebsiella pneumoniae at 100 ug/ml incubated for 24 hrs by agar well diffusion method; assay type: functional; conditions: read-out: DIZ; outline: as §1
Staphylococcus aureus [18] = assay: Antibacterial activity against Staphylococcus aureus at 100 ug/ml incubated for 24 hrs by agar well diffusion method; assay type: functional; conditions: read-out: DIZ; outline: as §1
Candida albicans [19] = assay: Antifungal activity against Candida albicans at 100 ug/ml incubated for 48 hrs by agar well diffusion method; assay type: functional; conditions: read-out: DIZ; outline: as §2
Klebsiella pneumoniae [20] = assay: Antibacterial activity against Klebsiella pneumoniae at 75 ug/ml incubated for 24 hrs by agar well diffusion method; assay type: functional; conditions: read-out: DIZ; outline: as §1
Escherichia coli [21] = assay: Antibacterial activity against Escherichia coli at 100 ug/ml incubated for 24 hrs by agar well diffusion method; assay type: functional; conditions: read-out: DIZ; outline: as §1
Aspergillus niger [22] = assay: Antifungal activity against Aspergillus niger at 50 ug/ml incubated for 48 hrs by agar well diffusion method; assay type: functional; conditions: read-out: DIZ; outline: as §2
Staphylococcus aureus [23] = assay: Antibacterial activity against Staphylococcus aureus at 75 ug/ml incubated for 24 hrs by agar well diffusion method; assay type: functional; conditions: read-out: DIZ; outline: as §1
Erythrocyte = assay: Anti-inflammatory activity in human RBC assessed as inhibition of hypotonic solution-induced hemolysis after 10 mins by spectrophotometric method; assay type: functional, cell-based
Outline: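 Human blood (heparinized) washed with 0.9% saline, packed cells made into a 40% v/v stock in isotonic phosphate buffer (154 mM NaCl, 10 mM sodium phosphate, pH 7.4). Stock RBC mixed with hypotonic buffer (50 mM NaCl, 10 mM phosphate, pH 7.4) plus sample at 20–100 µg mL⁻¹.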

Candida albicans [24] = assay: Antifungal activity against Candida albicans at 50 ug/ml incubated for 48 hrs by agar well diffusion method; assay type: functional; conditions: read-out: DIZ; outline: as §2
Klebsiella pneumoniae [25] = assay: Antibacterial activity against Klebsiella pneumoniae at 50 ug/ml incubated for 24 hrs by agar well diffusion method; assay type: functional; conditions: read-out: DIZ; outline: as §1
Bacillus subtilis [26] = assay: Antibacterial activity against Bacillus subtilis at 100 ug/ml incubated for 24 hrs by agar well diffusion method; assay type: functional; conditions: read-out: DIZ; outline: as §1
Aspergillus niger [27] = assay: Antifungal activity against Aspergillus niger at 100 ug/ml incubated for 48 hrs by agar well diffusion method; assay type: functional; conditions: read-out: DIZ; outline: as §2
Fusarium oxysporum [28] = assay: Antifungal activity against Fusarium oxysporum at 50 ug/ml incubated for 48 hrs by agar well diffusion method; assay type: functional; conditions: read-out: DIZ; outline: as §2

SMILES | zone of inhibition at 25 µg/mL (Escherichia coli [1]) | zone of inhibition at 25 µg/mL (Candida albicans [2]) | zone of inhibition at 75 µg/mL (Bacillus subtilis [3]) | zone of inhibition at 75 µg/mL (Escherichia coli [4]) | zone of inhibition at 50 µg/mL (Staphylococcus aureus [5]) | zone of inhibition at 25 µg/mL (Staphylococcus aureus [6]) | zone of inhibition at 25 µg/mL (Klebsiella pneumoniae [7]) | zone of inhibition at 25 µg/mL (Bacillus subtilis [8]) | zone of inhibition at 25 µg/mL (Fusarium oxysporum [9]) | zone of inhibition at 50 µg/mL (Bacillus subtilis [10]) | zone of inhibition at 75 µg/mL (Candida albicans [11]) | zone of inhibition at 50 µg/mL (Escherichia coli [12]) | zone of inhibition at 100 µg/mL (Fusarium oxysporum [13]) | zone of inhibition at 75 µg/mL (Aspergillus niger [14]) | zone of inhibition at 75 µg/mL (Fusarium oxysporum [15]) | zone of inhibition at 25 µg/mL (Aspergillus niger [16]) | zone of inhibition at 100 µg/mL (Klebsiella pneumoniae [17]) | zone of inhibition at 100 µg/mL (Staphylococcus aureus [18]) | zone of inhibition at 100 µg/mL (Candida albicans [19]) | zone of inhibition at 75 µg/mL (Klebsiella pneumoniae [20]) | other results
CC[C@H](C)[C@H](N)C(=O)Oc1ccc2c(=O)c3ccccc3oc2c1.Cl | 10 mm | 10 mm | 20 mm | 18 mm | 12 mm | 7 mm | 8 mm | 11 mm | 11 mm | 17 mm | 16 mm | 13 mm | 21 mm | 18 mm | 19 mm | 10 mm | 24 mm | 23 mm | 20 mm | 18 mm | zone of inhibition at 100 µg/mL (Escherichia coli [21]): 22 mm; zone of inhibition at 50 µg/mL (Aspergillus niger [22]): 15 mm; zone of inhibition at 75 µg/mL (Staphylococcus aureus [23]): 19 mm; IC50 (Erythrocyte): 68 µg/mL; zone of inhibition at 50 µg/mL (Candida albicans [24]): 14 mm; zone of inhibition at 50 µg/mL (Klebsiella pneumoniae [25]): 13 mm; zone of inhibition at 100 µg/mL (Bacillus subtilis [26]): 24 mm; zone of inhibition at 100 µg/mL (Aspergillus niger [27]): 23 mm; zone of inhibition at 50 µg/mL (Fusarium oxysporum [28]): 15 mm
CSCC[C@H](N)C(=O)Oc1ccc2c(=O)c3ccccc3oc2c1.Cl | 17 mm | 12 mm | 25 mm | 25 mm | 19 mm | 17 mm | 17 mm | 15 mm | 13 mm | 20 mm | 21 mm | 21 mm | 22 mm | 21 mm | 19 mm | 11 mm | 33 mm | 28 mm | 23 mm | 29 mm | zone of inhibition at 100 µg/mL (Escherichia coli [21]): 29 mm; zone of inhibition at 50 µg/mL (Aspergillus niger [22]): 18 mm; zone of inhibition at 75 µg/mL (Staphylococcus aureus [23]): 22 mm; IC50 (Erythrocyte): 34 µg/mL; zone of inhibition at 50 µg/mL (Candida albicans [24]): 17 mm; zone of inhibition at 50 µg/mL (Klebsiella pneumoniae [25]): 24 mm; zone of inhibition at 100 µg/mL (Bacillus subtilis [26]): 31 mm; zone of inhibition at 100 µg/mL (Aspergillus niger [27]): 24 mm; zone of inhibition at 50 µg/mL (Fusarium oxysporum [28]): 17 mm
CC(C)(C)OC(=O)N[C@@H](CS)C(=O)Oc1ccc2c(=O)c3ccccc3oc2c1 | 18 mm | 17 mm | 29 mm | 30 mm | 28 mm | 20 mm | 18 mm | 20 mm | 18 mm | 26 mm | 28 mm | 26 mm | 35 mm | 31 mm | 30 mm | 18 mm | 34 mm | 34 mm | 34 mm | 30 mm | zone of inhibition at 100 µg/mL (Escherichia coli [21]): 34 mm; zone of inhibition at 50 µg/mL (Aspergillus niger [22]): 26 mm; zone of inhibition at 75 µg/mL (Staphylococcus aureus [23]): 32 mm; IC50 (Erythrocyte): 32 µg/mL (≈ 77 µM); zone of inhibition at 50 µg/mL (Candida albicans [24]): 22 mm; zone of inhibition at 50 µg/mL (Klebsiella pneumoniae [25]): 24 mm; zone of inhibition at 100 µg/mL (Bacillus subtilis [26]): 34 mm; zone of inhibition at 100 µg/mL (Aspergillus niger [27]): 34 mm; zone of inhibition at 50 µg/mL (Fusarium oxysporum [28]): 24 mm
